# Sampled rows, rich in hits. Any-hit rate of the full collection: about 2.3%.
# PLC-gamma1 inh: PLC-gamma1 enzyme inhibitors, primary screen, biochemical, fluorescence, purified enzyme. 370,000 compounds, 0.84% hits. 1-phosphatidylinositol 4,5-bisphosphate phosphodiesterase gamma-1 (Homo sapiens), P19174. fluorogenic substrate. inhibition, % at 12.2 µM; in the data active = inhibition above about 9.5%
# ADAM17 inh: ADAM17 inhibitors, primary screen, biochemical, QFRET. Disintegrin and metalloproteinase domain-containing protein 17 (Homo sapiens), P78536. recombinant ADAM17, EDANS/DABCYL FRET peptide cleavage. inhibition, % at 6.95 µM. 370,000 compounds, 0.83% hits;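 active = inhibition above the mean of compounds lying between control limits plus 3 SD, set per campaign, cut at about 8.5% in these data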;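 note: 0% = DMSO-only wells as the low control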
# Target sequence (P78536 215-824 limits assumed): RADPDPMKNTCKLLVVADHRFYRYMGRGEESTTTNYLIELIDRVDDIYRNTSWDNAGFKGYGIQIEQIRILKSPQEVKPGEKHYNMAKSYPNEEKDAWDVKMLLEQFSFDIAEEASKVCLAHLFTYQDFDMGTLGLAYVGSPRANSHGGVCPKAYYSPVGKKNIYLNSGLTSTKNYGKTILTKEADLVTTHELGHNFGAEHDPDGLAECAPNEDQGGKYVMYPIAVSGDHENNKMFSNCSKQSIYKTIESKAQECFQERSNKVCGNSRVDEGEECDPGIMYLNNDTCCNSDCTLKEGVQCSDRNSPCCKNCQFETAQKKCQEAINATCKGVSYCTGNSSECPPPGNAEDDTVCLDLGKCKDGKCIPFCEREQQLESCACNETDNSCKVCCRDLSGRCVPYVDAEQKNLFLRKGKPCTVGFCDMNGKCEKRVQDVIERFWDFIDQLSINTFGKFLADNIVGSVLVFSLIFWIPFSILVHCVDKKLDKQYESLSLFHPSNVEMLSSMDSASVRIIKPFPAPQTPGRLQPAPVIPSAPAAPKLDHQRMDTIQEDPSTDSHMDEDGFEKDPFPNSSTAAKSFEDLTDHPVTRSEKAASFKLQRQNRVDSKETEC
# PLCb3 inh: human PLC-beta3 inhibitors, primary screen, biochemical, fluorescence; 1-phosphatidylinositol 4,5-bisphosphate phosphodiesterase beta-3 (Homo sapiens), Q01970; Purified PLC-beta3, fluorogenic substrate; 370,000 compounds, 0.18% hits; inhibition, % at 12.2 µM; in the data active = inhibition above about 11%;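 note: 0% = median of compound wells on plate and 100% = full blocker control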
# DDE Tn7 FP inh: inhibitors of Tn7 peptide binding to fibrin DD(E), primary screen, biochemical, fluorescence polarization, human fibrin, Tn7 probe | FP displacement of FITC-Tn7 peptide from fibrin DD(E); 0% = median of compound wells per plate | inhibition, % at 8.3 µM | 370,000 compounds, 0.13% hits;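 active = inhibition above the mean of compounds falling within the control limits plus 3 SD of them, cut at about 14% in these data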;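 note: 0% = plate median of compound wells and 100% = 10 µM Aha-Tn7 peptide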
#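 System: human fibrin DD(E); quantity: Fibrin-DD(E) at 2 µM final; also added: fluorescent Tn7 probe at 0.1 µM; compound dosing: single nominal test concentration of 8.3 µM per compound; schedule: 10 min preincubation, 3 h with tracer, room temperature; detection: fluorescence polarization of the labelled Tn7 tracer; repeats: one replicate per compound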
# Tn6 DDE FP: inhibitors of Tn6 peptide binding to fibrin DD(E), primary screen, biochemical, fluorescence polarization, human fibrin, Tn6 probe; Fibrin DD(E) TRITC-Tn6 fluorescence polarization displacement; inhibition, % at 8.3 µM; 370,000 compounds, 0.21% hits; AID 720509, 2013;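 active = inhibition above a per-campaign cutoff: mean of compounds within control limits plus 3 SD, cut at about 15% in these data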;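 note: 0% = median of all compound wells on the plate and 100% = blocking peptide control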
# ADAM10 inh: human ADAM10 inhibitors, primary screen, biochemical, QFRET, HTS; Disintegrin and metalloproteinase domain-containing protein 10 (Homo sapiens), O14672; inhibition, % at 7 µM; 370,000 compounds, 0.62% hits; recombinant ADAM10, EDANS/DABCYL FRET peptide cleavage, 3 h;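 active = inhibition above a per-campaign cutoff equal to the mean of compounds falling between control-based bounds plus 3 SD, cut at about 20% in these data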;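 note: 0% = DMSO wells while the 100% control is not disclosed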
# ADAM10 confirm: human ADAM10 inhibitors, confirmation, biochemical, QFRET, triplicate; shares compounds with ADAM10 inh; ADAM10 QFRET peptide cleavage, EDANS fluorescence; 2,100 compounds, 1% hits; AID 743208, 2013; inhibition, % at 6.95 µM;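 active = inhibition above about 20% chosen separately for each screening run, limit read from the data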;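 note: 0% = DMSO wells and 100% = marimastat wells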
# ADAM17 counter: ADAM17 inhibitors, counter-screen for ADAM10 exosite inhibitor project, biochemical, QFRET, high throughput | shares compounds with ADAM10 inh | ADAM17 QFRET peptide cleavage, EDANS fluorescence | inhibition, % at 6.95 µM | 2,100 compounds, 0.5% hits;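 active = mean triplicate inhibition above the solvent-only control wells' mean plus 3 SD, cut at about 12% in these data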;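 note: 0% = DMSO wells and 100% = marimastat wells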
# The depositor's hits bear a star; nt = no result given.
SMILES,PLC-gamma1 inh,ADAM17 inh,PLCb3 inh,DDE Tn7 FP inh,Tn6 DDE FP,ADAM10 inh,ADAM10 confirm,ADAM17 counter
CCOC(=O)COc1ccc(C(C)c2ccc(NC(=O)OC(C)(C)C)cc2)cc1 (centres undefined),1,8,3,6,-1,21*,6,2
O=C1N[C@@H](Cc2c[nH]c3ccccc23)COC(=O)[C@H](Cc2ccc(F)cc2)C/C=C\C[C@H]1CC(=O)N(CCO)Cc1ccccc1,0,5,2,6,2,22*,6,2
O=C(NNC(=O)c1cc(-c2cccc(Br)c2)nc2ccccc12)c1csc(N2CCOCC2)n1,-20,7,-22,-1,1,22*,9,3
CN(CC(=O)Nc1ccc(Cl)cc1)C(=O)c1cc(-c2cccs2)nn1-c1ccccc1,1,2,-10,0,-3,-7,nt,nt
COc1ccccc1-n1c(SCC(=O)c2ccc(O)cc2O)nc2cc([N+](=O)[O-])ccc21,-7,8,-6,1,0,26*,9,3
Cc1nc2ccc(NC(=O)c3ccc(F)cc3Cl)cc2c(=O)[nH]1,-8,-11,-14,-1,-3,-48,nt,nt
C/C(=N/NC(=O)c1ccoc1C)c1cccs1,-3,2,-81,-7,-7,5,nt,nt
Cc1ccccc1C(=O)NC1CCCCN(Cc2cccc(Cl)c2)C1=O (centres undefined),0,-6,-2,9,0,-2,nt,nt
CCc1cc(C(=O)Cc2ccc(F)cc2)c(O)cc1O,-32,9,-54,1,1,23*,2,2
COc1cc(C(=O)NCC(=O)NCCN2C(=O)S/C(=C\c3ccccc3Cl)C2=O)cc(OC)c1OC,4,6,0,4,10,20*,0,0
C[C@@H]1CCCCO[C@H](CN(C)S(=O)(=O)c2cccs2)[C@@H](C)CN([C@H](C)CO)C(=O)c2cc(NC(=O)Nc3ccc4c(c3)OCO4)ccc2O1,0,5,-2,6,0,20*,5,1
COc1cccc(CN2C(=O)[C@H]3Cc4c([nH]c5ccccc45)C(C)(C)N3C2=O)c1,-4,5,-5,-3,-4,21*,3,1
C[C@H](CCC(=O)OCc1cn(CC(=O)c2ccc(O)cc2)nn1)C1CC[C@H]2[C@@H]3CC[C@@H]4C[C@H](O)CC[C@]4(C)[C@H]3C[C@H](O)[C@]12C (some centres undefined),2,7,4,-3,2,30*,8,1
CS(=O)(=O)c1ccc(NC(=O)C2CCCN(C(=O)c3ccc(Cl)cc3)C2)cc1 (centres undefined),0,-2,-8,-3,7,-11,nt,nt
COc1cc(C(=O)NC2CCCCN(Cc3ccc(Cl)cc3)C2=O)cc(OC)c1OC (centres undefined),2,-6,-3,-6,-2,-6,nt,nt
COc1ccc(N(CC(=O)Nc2ccc(C)cc2C)S(=O)(=O)c2c(C)n[nH]c2C)cc1,4,-1,-3,-3,3,0,nt,nt
CCn1nc(C)c(C(=O)Nc2cc(Oc3cc(C)cc(C)c3)cc([N+](=O)[O-])c2)c1C,1,5,-3,-5,-4,21*,6,2
Clc1ccccc1CN(Cc1ccccc1)c1ncnc2nc[nH]c12,0,6,1,-5,-3,20*,7,3
COc1cc(NC(=O)c2cc(-c3ccccc3Cl)on2)cc(OC)c1OC,-3,3,-10,0,-13,33*,4,1
CCOC(=O)c1csc(NC(=O)C2CCCN(S(=O)(=O)c3ccccc3)C2)n1 (centres undefined),-3,-3,-1,6,3,-6,nt,nt
COc1ccc(S[C@]2(C(=O)N3CCN(C(C)=O)CC3)CC(=O)N(C(=O)Nc3ccc(C)c(Cl)c3)[C@@H]2c2ccc(OC)cc2)cc1,5,9.5*,1,-3,0,20*,9,5
CN(CCOC(=O)c1cc2ccccc2o1)C1CN(Cc2cn(Cc3ccccc3Cl)nn2)S(=O)(=O)C1 (centres undefined),-1,-2,-13,1,-1,-8,nt,nt
C[C@@H]1CCN(C2CC2)S(=O)(=O)c2ccc(N3CCC[C@H]3CO)cc2O1,-7,-42,-5,8,8,-10,nt,nt
Cc1ccc(S(=O)(=O)N(C)[C@H]2C[C@H]3c4cc(-c5ccccc5C)ccc4CCN3C[C@H]2[C@H](C)O)cc1,-34,-2,-32,2,-1,-14,nt,nt
O=C1NC(Cc2ccccc2)c2nc3ccc(F)cc3c(=O)n2-c2ccccc21 (centres undefined),0,-1,-1,7,11,9,nt,nt
SMILES,PLC-gamma1 inh,ADAM17 inh,PLCb3 inh,DDE Tn7 FP inh,Tn6 DDE FP,ADAM10 inh,ADAM10 confirm,ADAM17 counter
O=C(NCc1cccnc1)O[C@H]1CC[C@@]23CCCN2C(=O)CCC[C@H]3C1,1,-6,2,1,-6,-1,nt,nt
CCSc1nc2c(c(=O)[nH]c(=O)n2C)n1C/C=C(/C)Cl,5,3,4,4,1,20*,1,0
Cc1ccc2nc(-c3ccc(NC(=O)CSc4nnc(-c5cc(-c6ccc(F)cc6)n[nH]5)n4N)cc3)sc2c1,-29,-53,-39,1,2,-150,nt,nt
C/C(CC(=O)Nc1ccc(Br)cc1)=N\NC(=O)Cc1csc(N)n1,-1,-2,-8,-4,-4,3,nt,nt
C[C@H]1[C@@H](C(=O)N2CCCC2)CC(=O)/C(=N/OCc2ccccc2)C[C@@H]1c1ccccc1,2,-1,-1,6,10,2,nt,nt
CCOC(=O)[C@@]12CCCC=C1N(CCc1ccc(Cl)cc1)C(=O)[C@H]2CC(=O)NCc1cccc(C(F)(F)F)c1,0,7,-3,6,-8,8,nt,nt
N#Cc1c(NC(=O)CCn2cnc3ccccc3c2=O)oc(-c2ccccc2)c1-c1ccccc1,-4,7,-9,1,-13,20*,16,6
Cc1ccc(C)c(-c2cc(C(=O)NCc3cccs3)c3ccccc3n2)c1,0,5,-3,3,6,20*,5,2
CCc1ccc2[nH]c(C)c(CN3CCCCCC3)c(=O)c2c1,0,-5,2,5,-4,-5,nt,nt
